In PubChem BioAssay:
The source made the active and inactive calls.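 Rule for the calls, unless noted: active = viability loss from added drug above about 55%, and viability with drug at most 40%, in both replicates (limit read from the data, passing the limit was not always enough); inconclusive = both conditions met in only one replicate; inactive = neither replicate meets both conditions.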

Experiments:
[1] = SK-BR-3 cell growth inhibitors, pilot screen, 24 h, human (AID 572;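 active = viability at or below 10% of carrier control in both of two separate runs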;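 note: compound exposure lasted between 18 and 24 h rather than exactly 24 h; 100% = carrier-treated control wells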); settings: SK-BR-3 viability, CellTiter-Glo luminescence, at 10 µM, stronger effect = lower value
[2] = HUVEC growth inhibition – cell-based, human, primary screen (AID 575;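 active = viability at or below 30% in both replicate assays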;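 note: 100% = median of untreated cell wells with 0.1% DMSO on each plate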); settings: HUVEC proliferation, CellTiter-Glo luminescence, 72 h; at 10 µM; stronger effect = lower value
Outline: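 Test system – primary HUVEC, no more than 12 passages · Dosing – one dose, 10 µM final, 0.1% DMSO · Times – 72 h treatment at 37 °C · Measured by – ATP-based CellTiter-Glo luminescent read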

[3] = growth inhibitors of H69AR lung tumor, primary screen, human, duplicate replicates (AID 580;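 active = viability at or under a set limit in both replicates, limit being median viability minus 3 SD, cut at about 48% in these data, passing the limit was not always enough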;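 note: 100% = mean luminescence of untreated wells and 0% = no signal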); settings: H69AR lung tumor cells viability, ATP luminescence, 72 h; at 10 µM; stronger effect = lower value
[4] = reversal of MRP1-mediated doxorubicin resistance, pilot screen, H69AR cells, doxorubicin co-treatment (AID 601); settings: CellTiter-Glo, 72 h, at 10 µM; for differential viability (reversal): stronger effect = higher value
[5] = 384-well plate pilot, post-Golgi transport modulator project, inhibition of yeast transport mutant growth (AID 636; in the data active = inhibition above about 31%); settings: absorbance 615 nm, about 18 h, stronger effect = higher value
[6] = growth suppression of yeast trafficking mutant, preliminary HTS, modulators of trafficking downstream of Golgi apparatus project, 1536-format plate, OD 615 nm (AID 637; in the data active = inhibition above about 30%); settings: yeast transport mutant growth, absorbance 615 nm, 18 h; stronger effect = higher value
[7] = H69AR cells + 2 uM doxorubicin, measured here: viability with 2 uM doxorubicin, stronger effect = lower value
[8] = H69AR cells, compound alone cytotoxicity

| SMILES | viability [1] | viability [2] | viability [3] | differential viability (reversal) ([4]; H69AR cells + 2 uM doxorubicin) | viability [4, 7] | viability [4, 8] | inhibition [5] | inhibition [6] |
| --- | --- | --- | --- | --- | --- | --- | --- | --- |
| c1ccc(Cn2nnnc2C(c2cccs2)N2CCSCC2)cc1 (centres undefined) | 98% (inactive) | 93.1% (inactive) | 81.6% (inactive) | -2.6% (inactive) | 84.2% | 81.6% | -3.97% (inactive) | -4.35% (inactive) |
| N#Cc1cc2ccccc2nc1SCC(=O)Nc1ccccc1N1CCOCC1 | 93% (inactive) | 64.4% (inactive) | 82.2% (inactive) | -10.8% (inactive) | 93% | 82.2% | -3.25% (inactive) | 0.33% (inactive) |
| O=C(Nc1ccc(NC(=O)C2CC2)cn1)c1ccccc1Cl | 101% (inactive) | 98.7% (inactive) | 98.5% (inactive) | 7.09% (inactive) | 91.4% | 98.5% | -2.13% (inactive) | -2.91% (inactive) |
| O=C(NCc1ccc2c(c1)OCO2)C1CCC(CNS(=O)(=O)c2ccccc2)CC1 (centres undefined) | 92% (inactive) | 78.9% (inactive) | 92.2% (inactive) | -1.49% (inactive) | 93.7% | 92.2% | 0.52% (inactive) | 1.15% (inactive) |
| Cc1nnc(NC(=O)C2CCCO2)s1 (centres undefined) | 90% (inactive) | 105% (inactive) | 96.4% (inactive) | -10.5% (inactive) | 107% | 96.4% | -2.47% (inactive) | -0.91% (inactive) |
| Cc1cnc(C(=O)Nc2ccccc2-n2cccc2)cn1 | 94% (inactive) | 105% (inactive) | 92.4% (inactive) | 3.75% (inactive) | 88.6% | 92.4% | -7.6% (inactive) | -2.73% (inactive) |
| CC(=O)c1ccccc1OCCn1nnc(-c2ccc(C)cc2)n1 | 108% (inactive) | 83.6% (inactive) | 80.1% (inactive) | 5.44% (inactive) | 74.6% | 80.1% | -8.9% (inactive) | 2.1% (inactive) |
| Cc1oc2cc3c(C(=O)OCCN(C)C)c(C)oc3cc2c1C(=O)OCCN(C)C | 92.5% (inactive) | 72.2% (inactive) | 90.4% (inactive) | -16.8% (inactive) | 107% | 90.4% | -3.95% (inactive) | -10% (inactive) |
| COc1cccc(NC(=O)CC2SC(=Nc3ccccc3)NC2=O)c1 (centres undefined) | 70% (inactive) | 106% (inactive) | 92% (inactive) | -6.89% (inactive) | 98.9% | 92% | -6.35% (inactive) | -1.27% (inactive) |
| CCOC(=O)C1/C(=N\O)CC(C)(O)C(C(=O)OCC)C1c1ccc(N(C)C)cc1 (centres undefined) | 72% (inactive) | 96.9% (inactive) | 87.5% (inactive) | -13.3% (inactive) | 101% | 87.5% | 1.64% (inactive) | 5.48% (inactive) |
| CCCn1c(=O)c2[nH]c(C3CCCC3)nc2n(CCC)c1=O | 100% (inactive) | 77.3% (inactive) | 70.7% (inactive) | 50.8% (inactive) | 19.9% | 70.7% | -1.3% (inactive) | -1% (inactive) |
| CCOC(=O)N1CCC(N(C(=O)Nc2cccc(OC)c2)C(C)CC)CC1 (centres undefined) | 129% (inactive) | 120% (inactive) | 96.9% (inactive) | 1.43% (inactive) | 95.5% | 96.9% | -2.21% (inactive) | 3.11% (inactive) |
| CCCCN(Cc1cc2cc(OC)ccc2[nH]c1=O)C(=O)c1ccccn1 | 102% (inactive) | 98% (inactive) | 102% (inactive) | 6.81% (inactive) | 95% | 102% | -5.14% (inactive) | -3.82% (inactive) |
| Cc1cnc(C(=O)Nc2nnc(C(C)C)s2)cn1 | 113% (inactive) | 113% (inactive) | 87.4% (inactive) | 6.11% (inactive) | 81.2% | 87.4% | -0.26% (inactive) | -1.97% (inactive) |
| Cc1ccc2c(c1)N(CC(=O)Nc1ccc3c(c1)OCCO3)C(=O)CO2 | 104% (inactive) | 103% (inactive) | 105% (inactive) | 10.7% (inactive) | 94.3% | 105% | -5% (inactive) | -4.73% (inactive) |
| O=C(CN1CCC(O)(c2ccc3c(c2)OCO3)CC1)OC1CCCCC1 | 83% (inactive) | 103% (inactive) | 96.8% (inactive) | 3.36% (inactive) | 93.4% | 96.8% | -7.3% (inactive) | 2.73% (inactive) |
| CCc1c(C)nc2ncnn2c1N1CCC(C(=O)NCc2cccc(OC)c2)CC1 | 134% (inactive) | 85.8% (inactive) | 89.9% (inactive) | -9.81% (inactive) | 99.7% | 89.9% | -3.7% (inactive) | -1.29% (inactive) |

| SMILES | viability [1] | viability [2] | viability [3] | differential viability (reversal) ([4]; H69AR cells + 2 uM doxorubicin) | viability [4, 7] | viability [4, 8] | inhibition [5] | inhibition [6] |
| --- | --- | --- | --- | --- | --- | --- | --- | --- |
| CCc1c(C(=O)Nc2ncn(Cc3cccc(C)c3)n2)csc1C | 105% (inactive) | 112% (inactive) | 85.6% (inactive) | 4.33% (inactive) | 81.3% | 85.6% | -2.84% (inactive) | -1.64% (inactive) |
| Cc1ccc(F)cc1NC(=O)C1CCCN(c2ncccn2)C1 (centres undefined) | 100% (inactive) | 104% (inactive) | 88.7% (inactive) | -1.88% (inactive) | 90.6% | 88.7% | -6.8% (inactive) | -2.91% (inactive) |
| COc1ccccc1-c1nc2n(n1)C(c1ccc(Cl)cc1)C(C(N)=O)=C(C)N2 (centres undefined) | 126% (inactive) | 89.8% (inactive) | 83.5% (inactive) | -4.36% (inactive) | 87.9% | 83.5% | -0.91% (inactive) | -3.61% (inactive) |
| CCOc1ccc(-c2cc(C(=O)N3CCN(c4ccccn4)CC3)c3ccccc3n2)cc1 | 127% (inactive) | 43.5% (inactive) | 12.5% (active) | -66.7% (inactive) | 79.2% | 12.5% | 0.13% (inactive) | -0.49% (inactive) |
| COc1ccccc1NC(=O)CSc1nnc(Cn2nnc(-c3ccccc3)n2)n1-c1ccccc1 | 63% (inactive) | 88.7% (inactive) | 87.4% (inactive) | -5.36% (inactive) | 92.8% | 87.4% | -5.75% (inactive) | -1.45% (inactive) |
| CC(C)CN(CC(C)C)C(=O)CS(=O)(=O)Cc1ccccc1 | 87% (inactive) | 98.8% (inactive) | 91.4% (inactive) | 3.15% (inactive) | 88.2% | 91.4% | -5.75% (inactive) | 1.13% (inactive) |
| CCNC(=O)CC1C(=O)N(c2ccccc2)C(=O)N1CCC(C)C (centres undefined) | 117% (inactive) | 95.9% (inactive) | 93.5% (inactive) | 13.9% (inactive) | 79.6% | 93.5% | -0.78% (inactive) | -0.82% (inactive) |
| O=c1c2cnn(-c3ccccc3)c2ncn1/N=C/c1ccncc1 | 125% (inactive) | 108% (inactive) | 101% (inactive) | 18.9% (inactive) | 82.2% | 101% | -5.07% (inactive) | -4.91% (inactive) |
| CCOc1cc(C(=O)N(C)Cc2cc3ccccc3[nH]c2=O)cc(OCC)c1OCC | 92% (inactive) | 107% (inactive) | 98.6% (inactive) | 2.04% (inactive) | 96.6% | 98.6% | -7.43% (inactive) | -4.18% (inactive) |
| O=C(Nc1cc(C(F)(F)F)ccc1N1CCCC1)c1ccc2c(c1)OCO2 | 72% (inactive) | 92.9% (inactive) | 98% (inactive) | 0.92% (inactive) | 97.1% | 98% | -6.99% (inactive) | -5.09% (inactive) |
| CC1(C)CC(=O)c2sc(NS(C)(=O)=O)nc2C1 | 119% (inactive) | 101% (inactive) | 96% (inactive) | 12.7% (inactive) | 83.2% | 96% | -6.16% (inactive) | 1.94% (inactive) |
| O=C(O)C(c1ccccc1)N1CCCC1 (centres undefined) | 106% (inactive) | 102% (inactive) | 95.9% (inactive) | 16.4% (inactive) | 79.5% | 95.9% | -5.6% (inactive) | -3.64% (inactive) |
| Cc1nc2ncnn2c(N2CCC(C(=O)NCC3CCCO3)CC2)c1Cc1ccccc1 (centres undefined) | 136% (inactive) | 97.1% (inactive) | 89.5% (inactive) | -6.76% (inactive) | 96.3% | 89.5% | -3.7% (inactive) | -4.55% (inactive) |
| O=C(Nc1ccc(N2CCOCC2)c(Cl)c1)c1ccc(Br)o1 | 91% (inactive) | 65.5% (inactive) | 20% (active) | -12.4% (inactive) | 32.4% | 20% | -3.7% (inactive) | 5.81% (inactive) |
| COc1ccc(C(c2nnnn2C2CCCC2)N2CCC(C)CC2)c(OC)c1 (centres undefined) | 154% (inactive) | 91.4% (inactive) | 87.8% (inactive) | -8.92% (inactive) | 96.7% | 87.8% | -0.26% (inactive) | -3.28% (inactive) |
| O=S(=O)(NCc1ccc(Cl)cc1)c1cnc[nH]1 | 103% (inactive) | 98.1% (inactive) | 106% (inactive) | 23.5% (inactive) | 82.7% | 106% | -6.36% (inactive) | -4.59% (inactive) |
